Measurements taken from ChEMBL document CHEMBL1126013, “Synthesis and evaluation of some water-soluble prodrugs and derivatives of taxol with antitumor activity” (J Med Chem, 1992).

What was measured:
[1] = system: Mus musculus; assay: Initial average tumor weight was measured in mice induced with human mammary carcinoma at a dose of 13 mg/Kg; assay type: functional
Method in brief: (§1)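 MX-1 human mammary carcinoma xenograft implanted under the renal capsule in mice. Study run at the National Cancer Institute following NIH Publication No. 84-2635. Tumor weights recorded at the start and at the end. Survivors counted after 11 days. %T/C = (Δ tumor weight treated/Δ tumor weight control) × 100 where the tumor grows, and (Δ tumor weight treated/initial control tumor weight) × 100 where it regresses.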

[2] = system: Mus musculus; assay: Final average tumor weight was measured in mice induced with human mammary carcinoma at a dose of 5.9 mg/Kg; assay type: functional; method in brief: as §1
[3] = system: Mus musculus; assay: Antitumor activity of taxoland the derivative against mammary carcinoma xenograft in mice; assay type: functional; method in brief: as §1
[4] = system: Mus musculus; assay: Number of survivors after 11 days at a dose of 5.9 mg/Kg tested in 6 mice; assay type: functional
Method in brief: (§2)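 MX-1 human mammary carcinoma xenograft implanted under the renal capsule of mice. The study was run at the National Cancer Institute following the procedures of NIH Publication No. 84-2635. Average tumor weight was recorded at the start and end of treatment, and survivors were counted after 11 days. Dosed groups were compared with an untreated control group.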

[5] = system: B16; assay: Concentration required to inhibit the proliferation of B16 melanoma cells was determined; assay type: functional, cell-based; settings: Mus musculus
[6] = system: Mus musculus; assay: Tumor growth or regression measured as Percent treated by control at a dose of 30 mg/Kg to mice with MX-1 xenograft; Tox refers to toxicity or when < 65% of the animals survive the test; assay type: functional, organism-based; method in brief: as §1
[7] = system: Mus musculus; assay: final average tumor weight was measured in mice induced with human mammary carcinoma at a dose of 13 mg/Kg; assay type: functional
Method in brief: (§3)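 Subrenal capsule human mammary carcinoma (MX-1) xenograft in mice, run at the National Cancer Institute by NIH Publication No. 84-2635 procedures. Initial and final average tumor weights recorded, with survivors counted after 11 days. %T/C is (Δ tumor weight treated/Δ tumor weight controls)×100 for growing tumors. For regressing tumors it is (Δ tumor weight treated/initial control tumor weight)×100.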

[8] = system: Mus musculus; assay: Tumor growth or regression measured as Percent treated by control at a dose of 8.9 mg/kg to mice with MX-1 xenograft; assay type: functional; method in brief: as §3
[9] = system: Mus musculus; assay: Number of survivors after 11 days at a dose of 30 mg/kg tested in 6 mice; assay type: functional; method in brief: as §2
[10] = system: Mus musculus; assay: Tumor growth or regression measured as Percent treated by control at a dose of 13 mg/Kg to mice with MX-1 xenograft; CR refers to complete remission or when the tumor is no longer detectable; assay type: functional, organism-based; method in brief: as §1
[11] = system: Mus musculus; assay: Final average tumor weight was measured in mice induced with human mammary carcinoma at a dose of 8.9 mg/Kg; assay type: functional; method in brief: as §1
[12] = system: B16; assay: Percentage change in cell number of B16 melanoma cells treated with 10e-6 M dose; assay type: functional, Mus musculus
Method in brief: (§4)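 B16 melanoma cells exposed to 10⁻⁵ or 10⁻⁶ M compound for 8 h, then rinsed three times with fresh medium. Cells then grown in drug-free medium for 48 h and counted. Result given as percent change relative to the cell number at time zero. Controls are the average of three experiments.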

[13] = system: B16; assay: Relative effect on B16 melanoma cell proliferation was determined [IC50 (taxol)/IC50 (derivative)]; assay type: functional, Mus musculus
[14] = Solubility in water; assay type: physicochemical; settings: read-out: S
[15] = system: Mus musculus; assay: Final average tumor weight was measured in mice induced with human mammary carcinoma at a dose of 30 mg/kg; assay type: functional; method in brief: as §1
[16] = system: Mus musculus; assay: Initial average tumor weight was measured in mice induced with human mammary carcinoma at a dose of 20 mg/Kg; assay type: functional; method in brief: as §1
[17] = system: Mus musculus; assay: Initial average tumor weight was measured in mice induced with human mammary carcinoma at a dose of 5.9 mg/Kg; assay type: functional; method in brief: as §1
[18] = system: Mus musculus; assay: Number of survivors after 11 days at a dose of 13 mg/Kg tested in 6 mice; assay type: functional; method in brief: as §2
[19] = organism: Bos taurus; assay: Relative effect on microtubular assembly (Tubulin polymerized by derivative/tubulin polymerized by taxol); assay type: functional
Method in brief: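 Bovine brain tubulin, purified from microtubule-associated proteins by phosphocellulose chromatography, used at 10 μM. Turbidity followed at 350 nm. Polymer pelleted at 200000g, 37 °C, 4 min, depolymerized on ice, and protein measured by Bradford.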

[20] = system: Mus musculus; assay: Number of survivors after 11 days at a dose of 20 mg/Kg tested in 6 mice; assay type: functional; method in brief: as §2
[21] = system: Mus musculus; assay: Number of survivors after 11 days at a dose of 8.9 mg/Kg tested in 6 mice; assay type: functional; method in brief: as §2
[22] = system: B16; assay: Percentage change in cell number of B16 melanoma cells treated with 10e-5 M dose; assay type: functional, Mus musculus; method in brief: as §4
[23] = system: Mus musculus; assay: Tumor growth or regression measured as Percent treated by control at a dose of 20 mg/Kg to mice with MX-1 xenograft; CR refers to complete remission or when the tumor is no longer detectable; assay type: functional, organism-based; method in brief: as §1
[24] = system: Mus musculus; assay: Initial average tumor weight was measured in mice induced with human mammary carcinoma at a dose of 8.9 mg/Kg; assay type: functional; method in brief: as §1
[25] = system: Mus musculus; assay: Tumor growth or regression measured as Percent treated by control at a dose of 5.9 mg/Kg to mice with MX-1 xenograft; assay type: functional; method in brief: as §3
[26] = system: Mus musculus; assay: Final average tumor weight was measured in mice induced with human mammary carcinoma at a dose of 20 mg/Kg; assay type: functional; method in brief: as §1
[27] = system: Mus musculus; assay: Initial average tumor weight was measured in mice induced with human mammary carcinoma at a dose of 30 mg/kg; assay type: functional; method in brief: as §1

CC(=O)O[C@H]1C(=O)[C@@]2(C)[C@H]([C@H](OC(=O)c3ccccc3)[C@]3(O)C[C@H](OC(=O)[C@H](OC(=O)CN(C)C)[C@@H](NC(=O)c4ccccc4)c4ccccc4)C(C)=C1C3(C)C)[C@]1(OC(C)=O)CO[C@@H]1C[C@@H]2O.CS(=O)(=O)O
Initial average tumor weight [1]: 0.64 mg
Final average tumor weight [2]: 0.13 mg
Relative antitumor activity [3]: 2
No. of survivors [4]: 6
IC50 [5]: 21 nM
T/C [6]: Toxic
Final average tumor weight [7]: 0 mg
T/C [8]: -53%
No. of survivors [9]: 1
T/C [10]: Complete remission
Final average tumor weight [11]: 0.36 mg
Change in cell number [12]: 261%
Relative effect [13]: 0.9
solubility [14]: 4.83 mM
Final average tumor weight [15]: 0 mg
Initial average tumor weight [16]: 0.56 mg
Initial average tumor weight [17]: 0.61 mg
No. of survivors [18]: 4
Relative effect [19]: 0.25
No. of survivors [20]: 4
No. of survivors [21]: 5
Change in cell number [22]: 84%
T/C [23]: Complete remission
Initial average tumor weight [24]: 0.77 mg
T/C [25]: -78%
Final average tumor weight [26]: 0 mg
Initial average tumor weight [27]: 0.68 mg
